Experimental data of several laboratories.
Each line is one published result; the experiments were not run side by side.
Target: Mitogen-activated protein kinase kinase kinase 12 (MAP3K12, Homo sapiens, UniProt Q12852)
Residues used in one study (Q12852 1-859): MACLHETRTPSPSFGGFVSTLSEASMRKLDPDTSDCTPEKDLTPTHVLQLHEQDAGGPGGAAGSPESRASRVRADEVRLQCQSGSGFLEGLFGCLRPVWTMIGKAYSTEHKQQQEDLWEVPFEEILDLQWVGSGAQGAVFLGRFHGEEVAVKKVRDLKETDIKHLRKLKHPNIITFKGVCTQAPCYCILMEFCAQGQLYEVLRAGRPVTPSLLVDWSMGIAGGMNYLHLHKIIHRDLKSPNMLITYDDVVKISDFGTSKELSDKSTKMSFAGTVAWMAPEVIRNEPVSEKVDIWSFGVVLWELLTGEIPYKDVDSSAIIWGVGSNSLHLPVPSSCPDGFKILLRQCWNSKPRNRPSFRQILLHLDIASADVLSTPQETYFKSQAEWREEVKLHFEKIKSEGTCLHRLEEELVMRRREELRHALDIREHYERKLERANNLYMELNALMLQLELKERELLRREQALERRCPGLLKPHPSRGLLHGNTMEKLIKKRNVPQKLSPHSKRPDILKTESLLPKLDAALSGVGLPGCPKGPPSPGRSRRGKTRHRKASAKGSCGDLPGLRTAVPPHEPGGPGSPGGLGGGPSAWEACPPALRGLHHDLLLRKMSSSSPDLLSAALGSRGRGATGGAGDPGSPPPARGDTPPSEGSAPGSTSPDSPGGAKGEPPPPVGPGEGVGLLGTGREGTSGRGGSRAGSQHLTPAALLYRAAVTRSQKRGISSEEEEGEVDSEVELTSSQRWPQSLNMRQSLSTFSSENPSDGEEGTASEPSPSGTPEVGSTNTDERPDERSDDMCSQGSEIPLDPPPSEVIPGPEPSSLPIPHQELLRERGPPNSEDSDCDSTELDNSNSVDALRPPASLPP

CN(C)c1nccc(-c2cnn3ncccc23)n1  remaining binding (binding; 1 µM): 98%
O=C(c1ccc(Nc2nccc(-c3cc4ccccc4s3)n2)cc1)N1CCC(N2CCCC2)CC1  remaining binding (binding; competition with immobilised ligand; 1 µM): 28%
N[C@H]1CCN(c2nccc(-c3cnn4ncccc34)n2)C1  remaining binding (binding; 1 µM): 71%
CN1CCN(c2cnc3c(C4CCN(C(=O)c5ccc(OC(F)(F)F)cc5N)CC4)ncnc3c2)CC1  remaining binding (cell-free assay; competition with immobilised ligand; 1 µM): 100%
O=C(c1ccc(Nc2ncc(Cl)c(-c3ccc(Cl)s3)n2)cc1)N1CCC(N2CCCC2)CC1  remaining binding (binding; competition with immobilised ligand; 1 µM): 7.8%
c1cncc(-c2cccc(Nc3nccc(NC4CCCCC4)n3)c2)c1  remaining binding (binding; competition with immobilised ligand; 10 µM): 67%
O=C(c1ccc(Nc2ncc(Cl)c(-c3cc4ccccc4s3)n2)cc1)N1CCC(N2CCCC2)CC1  remaining binding (binding; competition with immobilised ligand; 1 µM): 6.9%
O=C(N1CCS(=O)(=O)CC1)N1C[C@H](c2ccc(OC(F)(F)F)cc2)C[C@H](c2nc(C3CC3)no2)C1  remaining binding (cell-free assay; competition with immobilised ligand; 1 µM): 0%
O=C(Nc1c[nH]nc1C(=O)NC1CCNCC1)c1cc(F)cc(F)c1  remaining binding (binding; competition with immobilised ligand; 1 µM): 88%
C[C@H]1CCN(c2nccc(-c3cnn4ncccc34)n2)C1  remaining binding (binding; 1 µM): 100%
COc1ncc2cc3ccccc3nc2c1C#N  remaining binding (cell-free assay; competition with immobilised ligand; 5 µM): 81%
Cc1cc(-n2nc(Cc3cc(F)cc(C(F)(F)F)c3)nc2C)ccc1C(N)=O  remaining binding (cell-free assay; competition with immobilised ligand; 1 µM): 100%
CCN1CCN(Cc2ccc(C(=O)Nc3ccc(C)c(Oc4ccc5c(c4)CC(=O)N5)c3)cc2C(F)(F)F)CC1  remaining binding (binding; competition with immobilised ligand; 1 µM): 100%
Cc1nc(N2CC[C@@H](O)C2)ncc1-c1cc(C(F)(F)F)cc2[nH]ncc12  remaining binding (binding; competition with immobilised ligand; 1 µM): 99%
c1cnn2ncc(-c3ccnc(N4CCC45COC5)n3)c2c1  remaining binding (binding; 1 µM): 74%
FC(F)(F)c1ccc2c(c1)nc(-c1cccnc1)n2C1CC1  remaining binding (cell-free assay; competition with immobilised ligand; 1 µM): 100%
F[C@@H]1CCN(c2nccc(-c3cnn4ncccc34)n2)C1  remaining binding (binding; 1 µM): 100%
CC(=O)C1=C(C)N(c2cccc(C(F)(F)F)c2)C(=O)N[C@@H]1c1ccc(C#N)nc1  remaining binding (cell-free assay; competition with immobilised ligand; 1 µM): 86.8%
Cc1cnn2ncc(-c3ccnc(N(C)C)n3)c2c1  remaining binding (binding; 1 µM): 83%
CNC(=O)[C@@H]1CC[C@@H](n2c(-c3ccc4cnccc4c3)nc3ccc(C(=O)NCc4cccc(C(N)=O)c4)cc32)C1  remaining binding (binding; competition with immobilised ligand; 1 µM): 100%
